# Laboratory results from ChEMBL document CHEMBL4325902, “Design, synthesis and biological evaluation of novel, orally bioavailable pyrimidine-fused heterocycles as influenza PB2 inhibitors” (Eur J Med Chem, 2019).
# Key:
# [1] = Cytotoxicity against MDCK cells assessed as reduction in cell viability after 5 days by CCK-8 assay; type: cell-based, Canis lupus familiaris; settings: dog
# Method in brief: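 MDCK cells seeded at 2×10^3 per well and grown overnight at 37°C, 5% CO2. Diluted compound (0.5% DMSO final) added without virus, then 5 days at 37°C. Viability read by CCK-8. CC50 is the concentration cutting viability to 50% of control, from a dose-response fit.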
# [2] = Half life in CD-1 mouse liver microsomes at 1 uM preincubated for 10 mins followed by NADPH addition measured up to 60 mins by LC/MS/MS analysis; type: ADME, Microsome
# Method in brief: (§1)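 Test compound at 1 µM with 0.5 mg/mL liver microsomal protein (CD-1 mouse, SD rat or human) in 100 mM potassium phosphate, pH 7.4. Preincubated 10 min at 37°C, then started with NADPH (1 mM generating system). Sampled at 0–60 min and stopped with cold acetonitrile containing internal standards. Compound loss gave T1/2. A no-NADPH control ran 60 min.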
# [3] = Half life in Sprague-Dawley rat liver microsomes at 1 uM preincubated for 10 mins followed by NADPH addition measured up to 60 mins by LC/MS/MS analysis; type: ADME, Microsome; method in brief: as §1
# [4] = Half life in human liver microsomes at 1 uM preincubated for 10 mins followed by NADPH addition measured up to 60 mins by LC/MS/MS analysis; type: ADME, Microsome; method in brief: as §1
# [5] = Clearance in CD-1 mouse at 0.5 mg/kg, iv; type: ADME, organism-based; settings: in vivo
# Method in brief: (§2)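 Male CD-1 mice, n=3 per dose, values are cohort means. Cassette PK: 0.5 mg/kg iv and 1 mg/kg po, both in 20% Solutol in water. Reported parameters are clearance, T1/2, Vd, AUC, Cmax, Tmax and %F.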
# [6] = AUC in CD-1 mouse at 1 mg/kg, po; type: ADME, organism-based; settings: in vivo; method in brief: as §2
# [7] = Half life in CD-1 mouse at 0.5 mg/kg, iv; type: ADME, organism-based; settings: in vivo; method in brief: as §2
# [8] = Tmax in CD-1 mouse at 1 mg/kg, po; type: ADME, organism-based; settings: in vivo; method in brief: as §2
# [9] = AUC in CD-1 mouse at 0.5 mg/kg, iv; type: ADME, organism-based; settings: in vivo; method in brief: as §2
# [10] = Volume of distribution in CD-1 mouse at 0.5 mg/kg, iv; type: ADME, organism-based; settings: in vivo; method in brief: as §2
# [11] = Cmax in CD-1 mouse at 1 mg/kg, po; type: ADME, organism-based; set-up: dose 1 mg/kg, route oral; settings: in vivo; method in brief: as §2
# [12] = Oral bioavailability in CD-1 mouse at 1 mg/kg; type: ADME, organism-based; settings: in vivo; method in brief: as §2
# [13] = Oral bioavailability in CD-1 mouse at 10 mg/kg; type: ADME, organism-based; settings: in vivo
# Method in brief: (§3)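 Male CD-1 mice, n=3 per dose, values are cohort means. Dosed 1 mg/kg iv and 10 mg/kg po, each in 20% Solutol in water. Reported parameters are Cl, T1/2, Vd, AUC, Cmax, Tmax and %F.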
# [14] = Tmax in CD-1 mouse at 10 mg/kg, po; type: ADME, organism-based; settings: in vivo; method in brief: as §3
# [15] = AUC in CD-1 mouse at 1 mg/kg, iv; type: ADME, organism-based; settings: in vivo; method in brief: as §3
# [16] = Cmax in CD-1 mouse at 10 mg/kg, po; type: ADME, organism-based; set-up: dose 10 mg/kg, route oral; settings: in vivo; method in brief: as §3
# [17] = Volume of distribution in CD-1 mouse at 1 mg/kg, iv; type: ADME, organism-based; settings: in vivo; method in brief: as §3
# [18] = Half life in CD-1 mouse at 1 mg/kg, iv; type: ADME, organism-based; settings: in vivo; method in brief: as §3
# [19] = AUC in CD-1 mouse at 10 mg/kg, po; type: ADME, organism-based; settings: in vivo; method in brief: as §3
# [20] = Clearance in CD-1 mouse at 1 mg/kg, iv; type: ADME, organism-based; settings: in vivo; method in brief: as §3
structure (smiles),measurement,setting,value
O=C(O)[C@H]1C2CCC(CC2)[C@@H]1Nc1nc(-c2n[nH]c3ncc(F)cc23)nc2ccsc12,CC50 at 120 h,[1],0.2 µM
same,half-life at 1 µM,[2],0.683 h
same,half-life at 1 µM,[3],1.22 h
same,half-life at 1 µM,[4],1.28 h
O=C(O)[C@H]1C2CCC(CC2)[C@@H]1Nc1nc(-c2c[nH]c3ncc(F)cc23)nc2scnc12,CC50 at 120 h,[1],1.5 µM
N#Cc1csc2c(N[C@H]3C4CCC(CC4)[C@@H]3C(=O)O)nc(-c3c[nH]c4ncc(F)cc34)nc12,CC50 at 120 h,[1],0.7 µM
O=C(O)[C@H]1C2CCC(CC2)[C@@H]1Nc1nc(-n2ccc3ncc(F)cc32)ncc1F,CC50 at 120 h,[1],1.1 µM
Cn1cc(F)c2c(N[C@H]3C4CCC(CC4)[C@@H]3C(=O)O)nc(-c3c[nH]c4ncc(F)cc34)nc21,CC50 at 120 h,[1],0.6 µM
O=C(O)[C@H]1C2CCC(CC2)[C@@H]1Nc1nc(-c2c[nH]c3ncc(F)cc23)nc2cccc(F)c12,CC50 at 120 h,[1],1.8 µM
O=C(O)[C@H]1C2CCC(CC2)[C@@H]1Nc1nc(-c2c[nH]c3ncc(F)cc23)nc2ccsc12,clearance,[5],1.13 L/h/kg
same,AUC,[6],690 nM·h
same,CC50 at 120 h,[1],1.5 µM
same,half-life at 1 µM,[2],0.808 h
same,half-life,[7],2 h
same,half-life at 1 µM,[3],0.87 h
same,Tmax,[8],0.4 h
same,AUC,[9],1010 nM·h
same,half-life at 1 µM,[4],0.828 h
same,Vd,[10],2.4 L/kg
same,Cmax,[11],0.172 µM
same,bioavailability,[12],37%
O=C(O)[C@H]1C2CCC(CC2)[C@@H]1Nc1nc(-c2c[nH]c3ncc(F)cc23)nc2ccoc12,CC50 at 120 h,[1],6.2 µM
O=C(O)[C@H]1C2CCC(CC2)[C@@H]1Nc1nc(-c2c[nH]c3ncc(F)cc23)nc2c1CSC2,CC50 at 120 h,[1],4.4 µM
O=C(O)[C@H]1C2CCC(CC2)[C@@H]1Nc1nc(-c2c[nH]c3ncc(F)cc23)nc2c1CCC2,CC50 at 120 h,[1],10 µM
O=C(O)[C@H]1C2CCC(CC2)[C@@H]1Nc1nc(-c2c[nH]c3ncc(F)cc23)nc2c1CCS2,CC50 at 120 h,[1],5.6 µM
O=C(O)[C@H]1C2CCC(CC2)[C@@H]1Nc1nc(-c2n[nH]c3ncc(F)cc23)nc2c1SCC2,CC50 at 120 h,[1],4.9 µM
same,bioavailability,[13],57%
same,half-life at 1 µM,[2],1.71 h
same,half-life at 1 µM,[3],> 2.42 h
same,Tmax,[14],0.67 h
same,half-life at 1 µM,[4],> 2.42 h
same,AUC,[15],28700 nM·h
same,Cmax,[16],32.6 µM
same,Vd,[17],0.2 L/kg
same,half-life,[18],3 h
same,AUC,[19],152000 nM·h
same,clearance,[20],0.078 L/h/kg
O=C(O)[C@H]1C2CCC(CC2)[C@@H]1Nc1nc(-c2c[nH]c3ccc(F)cc23)ncc1F,CC50 at 120 h,[1],10 µM
O=C(O)[C@H]1C2CCC(CC2)[C@@H]1Nc1nc(-c2c[nH]c3ncc(F)cc23)nc2cccnc12,CC50 at 120 h,[1],7 µM
O=C(O)[C@H]1C2CCC(CC2)[C@@H]1Nc1nc(-c2c[nH]c3ncc(F)cc23)nc2c1CS(=O)(=O)C2,CC50 at 120 h,[1],> 50 µM
Cc1cnc2c(N[C@H]3C4CCC(CC4)[C@@H]3C(=O)O)nc(-c3c[nH]c4ncc(F)cc34)nc2c1,CC50 at 120 h,[1],4.9 µM
O=C(O)[C@H]1C2CCC(CC2)[C@@H]1Nc1nc(-c2c[nH]c3ncc(F)cc23)nc2cc(F)cnc12,CC50 at 120 h,[1],1.4 µM
O=C(O)[C@H]1C2CCC(CC2)[C@@H]1Nc1nc(-c2c[nH]c3ncc(F)cc23)nc2c1CCCC2,CC50 at 120 h,[1],> 50 µM
O=C(O)[C@H]1C2CCC(CC2)[C@@H]1Nc1nc(-c2c[nH]c3ncc(F)cc23)nc2[nH]ccc12,CC50 at 120 h,[1],15 µM
Cc1cccc2nc(-c3c[nH]c4ncc(F)cc34)nc(N[C@H]3C4CCC(CC4)[C@@H]3C(=O)O)c12,CC50 at 120 h,[1],4.7 µM
O=C(O)[C@H]1C2CCC(CC2)[C@@H]1Nc1nc(-c2c[nH]c3ncc(F)cc23)nc2c1S(=O)(=O)CC2,CC50 at 120 h,[1],> 50 µM
O=C(O)[C@H]1C2CCC(CC2)[C@@H]1N1CCOc2cnc(-c3c[nH]c4ncc(F)cc34)nc21,CC50 at 120 h,[1],> 50 µM
O=C(O)[C@H]1C2CCC(CC2)[C@@H]1Nc1nc(-c2c[nH]c3ncc(F)cc23)nc2cscc12,clearance,[5],4.42 L/h/kg
same,AUC,[6],48.8 nM·h
same,CC50 at 120 h,[1],> 50 µM
same,half-life,[7],1.3 h
same,Tmax,[8],0.33 h
same,AUC,[9],252 nM·h
same,Vd,[10],5.7 L/kg
same,Cmax,[11],0.0292 µM
same,bioavailability,[12],10%
Cc1cccc2nc(N[C@H]3C4CCC(CC4)[C@@H]3C(=O)O)nc(-c3c[nH]c4ncc(F)cc34)c12,CC50 at 120 h,[1],2.1 µM
O=C(O)[C@H]1C2CCC(CC2)[C@@H]1n1ccc2cnc(-c3c[nH]c4ncc(F)cc34)nc21,CC50 at 120 h,[1],4 µM
O=C(O)[C@H]1C2CCC(CC2)[C@@H]1Nc1nc(-c2c[nH]c3ncc(F)cc23)nc2cc(C(F)F)sc12,CC50 at 120 h,[1],3.3 µM
O=C(O)[C@H]1C2CCC(CC2)[C@@H]1Nc1nc(-c2c[nH]c3ncc(F)cc23)nc2nccnc12,CC50 at 120 h,[1],46 µM
O=C(O)[C@H]1C2CCC(CC2)[C@@H]1Nc1nc(-c2c[nH]c3ncc(F)cc23)nc2sccc12,AUC,[6],1350 nM·h
same,CC50 at 120 h,[1],0.6 µM
same,half-life at 1 µM,[2],1.02 h
same,half-life at 1 µM,[3],1.52 h
same,Tmax,[8],0.83 h
same,half-life at 1 µM,[4],1.74 h
same,Cmax,[11],0.509 µM
O=C(O)[C@H]1C2CCC(CC2)[C@@H]1Nc1nc(-c2c[nH]c3ncc(F)cc23)nc2c1SCC2,CC50 at 120 h,[1],4.5 µM
same,bioavailability,[13],71%
same,half-life at 1 µM,[2],0.855 h
same,half-life at 1 µM,[3],1.92 h
same,Tmax,[14],0.25 h
same,half-life at 1 µM,[4],1.66 h
same,AUC,[15],2780 nM·h
same,Cmax,[16],15 µM
same,Vd,[17],2.3 L/kg
same,half-life,[18],2.3 h
same,AUC,[19],19500 nM·h
same,clearance,[20],0.828 L/h/kg
N#Cc1cn([C@H]2C3CCC(CC3)[C@@H]2C(=O)O)c2nc(-c3c[nH]c4ncc(F)cc34)ncc12,CC50 at 120 h,[1],5.4 µM
O=C(O)[C@H]1C2CCC(CC2)[C@@H]1n1cnc2cnc(-c3c[nH]c4ncc(F)cc34)nc21,CC50 at 120 h,[1],21.7 µM
O=C(O)[C@H]1C2CCC(CC2)[C@@H]1Nc1nc(-c2n[nH]c3ncc(F)cc23)nc2sccc12,CC50 at 120 h,[1],2.7 µM
same,half-life at 1 µM,[2],0.55 h
same,half-life at 1 µM,[3],1.08 h
same,half-life at 1 µM,[4],1.18 h
O=C(O)[C@H]1C2CCC(CC2)[C@@H]1Nc1nc(-c2c[nH]c3ncc(F)cc23)ncc1F [PIMODIVIR],CC50 at 120 h,[1],12 µM
same,bioavailability,[13],100%
same,half-life at 1 µM,[2],> 2.42 h
same,half-life at 1 µM,[3],> 2.42 h
same,Tmax,[14],2.5 h
same,half-life at 1 µM,[4],> 2.42 h
same,AUC,[15],1360 nM·h
same,Cmax,[16],2.05 µM
same,Vd,[17],7.1 L/kg
same,half-life,[18],1.9 h
same,AUC,[19],13400 nM·h
same,clearance,[20],1.85 L/h/kg
